Data published in ChEMBL document CHEMBL1155551, “First synthesis and antiprotozoal activities of divinyl sulfone-modified carbohydrates” (Bioorg Med Chem Lett, 2010).

Columns and labels:
[1] = test system: Entamoeba histolytica; assay: Antiprotozoal activity against Entamoeba histolytica after 24 hrs by trypan blue assay; type: functional, organism-based
How it was run: (§1)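 Trophozoites kept in TYIS-33 medium, E. histolytica at 37 °C and E. invadens at 25 °C. About 5 × 10⁵ cells/mL exposed to compounds (10 mM stocks in DMSO) for 24 h, with DMSO as negative and metronidazole as positive control. Cells washed in PBS; live cells counted by hemocytometer with trypan blue. IC50 fitted from at least three experiments, each in triplicate.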

[2] = test system: Entamoeba invadens; assay: Antiprotozoal activity against Entamoeba invadens after 24 hrs by trypan blue assay; type: functional, organism-based; how it was run: as §1
[3] = test system: MCF7; assay: Cytotoxicity against human MCF7 after 36 hrs by MTT assay; type: cell-based; conditions: mcf7, 48 h, in the assay text read “48 hrs” for “36 hrs”
How it was run: (§2)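 MCF7 or AH927 cells seeded at 2 × 10³ per well under 5% CO2, 37 °C. After 36 h, compound added at concentrations ranging from 0 to 100, with untreated wells as control. Viability read by MTT after 48 h of treatment.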

[4] = Cytotoxicity against cat AH927 after 36 hrs by MTT assay; conditions: Felis catus, 48 h, in the assay text read “48 hrs” for “36 hrs”; how it was run: as §2

| Structure (SMILES) | IC50 [1] [µM] | IC50 [2] [µM] | Activity [3] | Activity [4] |
| --- | --- | --- | --- | --- |
| C=CS(=O)(=O)C1=C[C@@H](OC)O[C@@H]1COC(c1ccccc1)(c1ccccc1)c1ccccc1 | 37.9 | 25 | – | – |
| C=CS(=O)(=O)C1=C[C@H](OC)O[C@@H]1COCc1ccccc1 | 19.5 | 9.3 | Non-toxic | Non-toxic |
| C=CS(=O)(=O)C1=C[C@@H](OC)O[C@@H]1COCc1ccccc1 | 24.4 | 30.1 | – | – |
| C=CS(=O)(=O)C1=C[C@H](OC)O[C@@H]1COC(c1ccccc1)(c1ccccc1)c1ccccc1 | 32.9 | 17 | – | – |
| Cc1ncc([N+](=O)[O-])n1CCO [METRONIDAZOLE] | 2.5 | 3 | – | – |
